Data taken from ChEMBL document CHEMBL5058577, “EUbOPEN Chemogenomics Library 2 (Multiplex)” (2022).

System: HEK-293T
Test: Multiplex assay against HEK293T
Type: toxicity, cell-based
Conditions: human
Procedure, shortened: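 On a CQ1 microscope at 37°C and 5% CO2, live cells were imaged after compound addition. They had been stained at seeding with Hoechst33342, BioTracker Green Microtubule Cytoskeleton Dye, MitoTracker Red and Annexin V Alexa Fluor 680. CellPathfinder machine-learning gating assigned cells to Hoechst high-intensity objects or normal cells, normal cells to healthy, pyknosed or fragmented nuclei, and pyknosed cells to mitotic or apoptotic. Tubulin, mitochondrial-mass and membrane-permeability phenotypes are per cents of healthy-nucleus cells.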

[1] = 12 h, 1 µM, compound concentration 1 uM, replicate 1
[2] = 12 h, 1 µM, compound concentration 1 uM, replicate 2
[3] = 12 h, 10 µM, compound concentration 10 uM, replicate 1
[4] = 12 h, 10 µM, compound concentration 10 uM, replicate 2
[5] = 24 h, 1 µM, compound concentration 1 uM, replicate 1
[6] = 24 h, 1 µM, compound concentration 1 uM, replicate 2
[7] = 24 h, 10 µM, compound concentration 10 uM, replicate 1
[8] = 24 h, 10 µM, compound concentration 10 uM, replicate 2
[9] = 48 h, 1 µM, compound concentration 1 uM, replicate 1
[10] = 48 h, 1 µM, compound concentration 1 uM, replicate 2
[11] = 48 h, 10 µM, compound concentration 10 uM, replicate 1
[12] = 48 h, 10 µM, compound concentration 10 uM, replicate 2

`C[C@H](NC(=O)CNC(=O)c1cccc(Cl)c1)c1ccccc1` was tested. Which “Population Apoptotic (%)” value [1] did it give?
Its value is 33%.

And the “Population Fragmented Nuclei (%)” value [1]?
The value was 5%.

What about the “Population Healthy Nuclei (%)” value [1] of the same compound?
The value was 79%.

And the “Population Hoechst High Intensity Objects (%)” value [1]?
The value was 8%.

And the “Population Membrane Permeable-Phenotype (%)” value [1]?
Its value is 0%.

What about the “Population Mitochondria Different-Phenotype (%)” value [1] of the same compound?
The value was 39%.

And the “Population Mitotic Cells (%)” value [1]?
Its value is 66%.

What about the “Population Normal (%)” value [1] of the same compound?
Its value is 91%.

What about the “Population Pyknosed Nuclei (%)” value [1] of the same compound?
Its value is 15%.

And the “Population Tubulin-Different-Phenotype (%)” value [1]?
The value was 29%.

What about the “Total Cell Count” value [1] of the same compound?
The value was 449.

What about the “Population Apoptotic (%)” value [2] of the same compound?
Its value is 48%.

And the “Population Fragmented Nuclei (%)” value [2]?
The value was 6%.

And the “Population Healthy Nuclei (%)” value [2]?
Its value is 84%.

What about the “Population Hoechst High Intensity Objects (%)” value [2] of the same compound?
Its value is 4%.

What about the “Population Mitochondria Different-Phenotype (%)” value [2] of the same compound?
The value was 52%.

And the “Population Mitotic Cells (%)” value [2]?
Its value is 51%.

And the “Population Normal (%)” value [2]?
The value was 95%.

What about the “Population Pyknosed Nuclei (%)” value [2] of the same compound?
The value was 9%.

And the “Population Tubulin-Different-Phenotype (%)” value [2]?
The value was 17%.

And the “Total Cell Count” value [2]?
Its value is 384.

What about the “Population Apoptotic (%)” value [3] of the same compound?
The value was 41%.

And the “Population Fragmented Nuclei (%)” value [3]?
The value was 6%.

What about the “Population Healthy Nuclei (%)” value [3] of the same compound?
Its value is 76%.

And the “Population Hoechst High Intensity Objects (%)” value [3]?
Its value is 7%.

And the “Population Membrane Permeable-Phenotype (%)” value [3]?
Its value is 0%.

What about the “Population Mitochondria Different-Phenotype (%)” value [3] of the same compound?
Its value is 54%.

And the “Population Mitotic Cells (%)” value [3]?
The value was 58%.

What about the “Population Normal (%)” value [3] of the same compound?
Its value is 92%.

And the “Population Pyknosed Nuclei (%)” value [3]?
The value was 17%.

What about the “Population Tubulin-Different-Phenotype (%)” value [3] of the same compound?
Its value is 39%.

And the “Total Cell Count” value [3]?
Its value is 362.

What about the “Population Apoptotic (%)” value [4] of the same compound?
Its value is 58%.

And the “Population Fragmented Nuclei (%)” value [4]?
The value was 7%.

And the “Population Healthy Nuclei (%)” value [4]?
The value was 77%.

And the “Population Hoechst High Intensity Objects (%)” value [4]?
Its value is 13%.

And the “Population Mitochondria Different-Phenotype (%)” value [4]?
The value was 61%.

What about the “Population Mitotic Cells (%)” value [4] of the same compound?
Its value is 41%.

What about the “Population Normal (%)” value [4] of the same compound?
The value was 86%.

And the “Population Pyknosed Nuclei (%)” value [4]?
The value was 15%.

What about the “Population Tubulin-Different-Phenotype (%)” value [4] of the same compound?
The value was 33%.

What about the “Total Cell Count” value [4] of the same compound?
Its value is 272.

What about the “Population Apoptotic (%)” value [5] of the same compound?
The value was 23%.

What about the “Population Fragmented Nuclei (%)” value [5] of the same compound?
Its value is 9%.

What about the “Population Healthy Nuclei (%)” value [5] of the same compound?
The value was 80%.

And the “Population Hoechst High Intensity Objects (%)” value [5]?
Its value is 4%.

What about the “Population Membrane Permeable-Phenotype (%)” value [5] of the same compound?
Its value is 1%.

And the “Population Mitochondria Different-Phenotype (%)” value [5]?
The value was 25%.

What about the “Population Mitotic Cells (%)” value [5] of the same compound?
Its value is 76%.

What about the “Population Normal (%)” value [5] of the same compound?
Its value is 95%.

What about the “Population Pyknosed Nuclei (%)” value [5] of the same compound?
The value was 10%.

What about the “Population Tubulin-Different-Phenotype (%)” value [5] of the same compound?
The value was 15%.

And the “Total Cell Count” value [5]?
The value was 646.

What about the “Population Apoptotic (%)” value [6] of the same compound?
The value was 45%.

What about the “Population Fragmented Nuclei (%)” value [6] of the same compound?
Its value is 7%.

And the “Population Healthy Nuclei (%)” value [6]?
Its value is 84%.

What about the “Population Hoechst High Intensity Objects (%)” value [6] of the same compound?
Its value is 2%.

What about the “Population Membrane Permeable-Phenotype (%)” value [6] of the same compound?
Its value is 0%.

And the “Population Mitochondria Different-Phenotype (%)” value [6]?
The value was 32%.

What about the “Population Mitotic Cells (%)” value [6] of the same compound?
Its value is 54%.

What about the “Population Normal (%)” value [6] of the same compound?
The value was 97%.

What about the “Population Pyknosed Nuclei (%)” value [6] of the same compound?
The value was 7%.

And the “Population Tubulin-Different-Phenotype (%)” value [6]?
The value was 9%.

And the “Total Cell Count” value [6]?
The value was 476.

What about the “Population Apoptotic (%)” value [7] of the same compound?
Its value is 43%.

And the “Population Fragmented Nuclei (%)” value [7]?
The value was 9%.

What about the “Population Healthy Nuclei (%)” value [7] of the same compound?
The value was 77%.

What about the “Population Hoechst High Intensity Objects (%)” value [7] of the same compound?
The value was 4%.

What about the “Population Membrane Permeable-Phenotype (%)” value [7] of the same compound?
Its value is 0%.

And the “Population Mitochondria Different-Phenotype (%)” value [7]?
Its value is 39%.

What about the “Population Mitotic Cells (%)” value [7] of the same compound?
Its value is 56%.

What about the “Population Normal (%)” value [7] of the same compound?
The value was 95%.

And the “Population Pyknosed Nuclei (%)” value [7]?
Its value is 12%.

What about the “Population Tubulin-Different-Phenotype (%)” value [7] of the same compound?
Its value is 25%.

And the “Total Cell Count” value [7]?
The value was 505.

And the “Population Apoptotic (%)” value [8]?
The value was 58%.

And the “Population Fragmented Nuclei (%)” value [8]?
Its value is 10%.

What about the “Population Healthy Nuclei (%)” value [8] of the same compound?
The value was 78%.

And the “Population Hoechst High Intensity Objects (%)” value [8]?
Its value is 9%.

What about the “Population Mitochondria Different-Phenotype (%)” value [8] of the same compound?
The value was 49%.

What about the “Population Mitotic Cells (%)” value [8] of the same compound?
Its value is 41%.

What about the “Population Normal (%)” value [8] of the same compound?
Its value is 90%.

And the “Population Pyknosed Nuclei (%)” value [8]?
Its value is 11%.

And the “Population Tubulin-Different-Phenotype (%)” value [8]?
Its value is 19%.

And the “Total Cell Count” value [8]?
The value was 303.

What about the “Population Apoptotic (%)” value [9] of the same compound?
The value was 19%.

And the “Population Fragmented Nuclei (%)” value [9]?
The value was 13%.

And the “Population Healthy Nuclei (%)” value [9]?
Its value is 80%.

And the “Population Hoechst High Intensity Objects (%)” value [9]?
Its value is 3%.

And the “Population Membrane Permeable-Phenotype (%)” value [9]?
Its value is 0%.

What about the “Population Mitochondria Different-Phenotype (%)” value [9] of the same compound?
Its value is 15%.

What about the “Population Mitotic Cells (%)” value [9] of the same compound?
The value was 80%.

What about the “Population Normal (%)” value [9] of the same compound?
The value was 96%.

What about the “Population Pyknosed Nuclei (%)” value [9] of the same compound?
The value was 5%.

And the “Population Tubulin-Different-Phenotype (%)” value [9]?
Its value is 12%.

And the “Total Cell Count” value [9]?
Its value is 984.

What about the “Population Apoptotic (%)” value [10] of the same compound?
The value was 30%.

What about the “Population Healthy Nuclei (%)” value [10] of the same compound?
Its value is 81%.

What about the “Population Hoechst High Intensity Objects (%)” value [10] of the same compound?
Its value is 2%.

What about the “Population Membrane Permeable-Phenotype (%)” value [10] of the same compound?
Its value is 2%.

And the “Population Mitochondria Different-Phenotype (%)” value [10]?
Its value is 16%.

And the “Population Mitotic Cells (%)” value [10]?
The value was 70%.

What about the “Population Normal (%)” value [10] of the same compound?
The value was 97%.

What about the “Population Tubulin-Different-Phenotype (%)” value [10] of the same compound?
Its value is 6%.

What about the “Total Cell Count” value [10] of the same compound?
The value was 606.

What about the “Population Apoptotic (%)” value [11] of the same compound?
The value was 44%.

What about the “Population Fragmented Nuclei (%)” value [11] of the same compound?
Its value is 15%.

And the “Population Healthy Nuclei (%)” value [11]?
Its value is 77%.

What about the “Population Hoechst High Intensity Objects (%)” value [11] of the same compound?
The value was 1%.

What about the “Population Membrane Permeable-Phenotype (%)” value [11] of the same compound?
The value was 0%.

What about the “Population Mitochondria Different-Phenotype (%)” value [11] of the same compound?
Its value is 26%.

What about the “Population Mitotic Cells (%)” value [11] of the same compound?
Its value is 55%.

What about the “Population Normal (%)” value [11] of the same compound?
Its value is 98%.

What about the “Population Pyknosed Nuclei (%)” value [11] of the same compound?
Its value is 7%.

What about the “Population Tubulin-Different-Phenotype (%)” value [11] of the same compound?
The value was 18%.

What about the “Total Cell Count” value [11] of the same compound?
The value was 735.

What about the “Population Apoptotic (%)” value [12] of the same compound?
The value was 35%.

What about the “Population Fragmented Nuclei (%)” value [12] of the same compound?
Its value is 19%.

And the “Population Healthy Nuclei (%)” value [12]?
Its value is 72%.

What about the “Population Hoechst High Intensity Objects (%)” value [12] of the same compound?
Its value is 2%.

What about the “Population Mitochondria Different-Phenotype (%)” value [12] of the same compound?
Its value is 28%.

And the “Population Mitotic Cells (%)” value [12]?
Its value is 64%.

What about the “Population Normal (%)” value [12] of the same compound?
The value was 97%.

And the “Population Tubulin-Different-Phenotype (%)” value [12]?
The value was 16%.

What about the “Total Cell Count” value [12] of the same compound?
Its value is 462.
